Molecular target: T1, Adrenergic receptor alpha-2 (Rattus norvegicus) (UniProt P22086+P19328+P22909)
Assay: Antilog of the difference between pD2 of Alpha-2 adrenergic receptor and pD2 of Alpha-1 adrenergic receptor
Details: not given
With CC(Oc1cccc(-c2ccccc2)c1)C1=NCCN1 (centres undefined) the Ratio was 135. With c1ccc(-c2ccccc2NCC2=NCCN2)cc1 the Ratio was 29.5. In the case of CC(Oc1ccc(-c2ccccc2)cc1)C1=NCCN1 (centres undefined), the Ratio is reported as 0.78. With CC(Nc1ccccc1-c1ccccc1)C1=NCCN1 (centres undefined) the Ratio was 42.7.

Molecular target: T1, Adrenergic receptor alpha-2 (Rattus norvegicus)
Assay: pD2 is -log ED50 required to produce 50% inhibition of the twitch response in rat vas deferens (intrinsic activity in presence of cirazoline) for Alpha-2 adrenergic receptor
Format: tissue-based
Details: in the assay text read “clonidine” for “cirazoline”
Outline: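 Prostatic portion (12 mm) of male rat vas deferens (125–150 g) at 37 °C under 95% O2/5% CO2, 1 g load. Bath contains 0.54 mM MgCl2, prazosin, 1 µM propranolol and 10 µM cocaine.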
Compound CC(Oc1cccc(-c2ccccc2)c1)C1=NCCN1 (centres undefined) has a pD2 of 6.66.

Tested on: not listed separately
Assay: Relative binding affinity for Alpha-2 adrenergic receptor and I2 imidazoline binding site (Antilog of the difference between pKi)
Details: not given
Outline: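 Ratio from two radioligand assays. α2: rat cortex membranes with 5 nM [3H]clonidine, nonspecific binding with 10 µM phentolamine. I2: rabbit kidney membranes with 5 nM [3H]idazoxan, adrenoreceptors masked by 10 µM norepinephrine, nonspecific binding with 10 µM cirazoline. Both assays 45 min at 25 °C, Ki by Cheng–Prusoff.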
In the case of CC(Oc1ccccc1Cc1ccccc1)C1=NCCN1 (centres undefined), the Ratio is reported as 47.9. c1ccc(NCC2=NCCN2)cc1 [PHENAMAZOLINE] showed a Ratio of 0.46. Work on CC(Oc1ccccc1)C1=NCCN1 (centres undefined) yielded a Ratio of 27.5. For CC(Oc1cccc(-c2ccccc2)c1)C1=NCCN1 (centres undefined), the Ratio was 2.2. With c1ccc(-c2ccccc2NCC2=NCCN2)cc1 the Ratio was 2.3. For CC(Oc1ccc(-c2ccccc2)cc1)C1=NCCN1 (centres undefined), the Ratio was 5.8. With CC(Nc1ccccc1-c1ccccc1)C1=NCCN1 (centres undefined) the Ratio was 126. In the case of c1ccc(Cc2ccccc2OCC2=NCCN2)cc1, the Ratio is reported as 0.66.

Molecular target: T2, Adrenergic receptor alpha-1 (Rattus norvegicus) (UniProt P15823+P23944+P43140)
Assay: pKb value using (-)-norepinephrine as agonist for Alpha-1 adrenergic receptor
Details: not given
CC(Oc1ccc(-c2ccccc2)cc1)C1=NCCN1 (centres undefined) gave a pKb of 5.92.

Molecular target: T2, Adrenergic receptor alpha-1 (Rattus norvegicus)
Assay: Inhibition of Alpha-1 adrenergic receptor twitch response in rat vas deferens in presence of cirazoline, pD2 is -log ED50
Format: tissue-based
Details: not given
Compound c1ccc(-c2ccccc2OCC2=NCCN2)cc1 has a pD2 of 6.68. For CC(Oc1ccccc1Cc1ccccc1)C1=NCCN1 (centres undefined), the pD2 was 5.99. With C[C@H](Oc1ccccc1-c1ccccc1)C1=NCCN1 the pD2 was 7.51. In the case of c1ccc(NCC2=NCCN2)cc1 [PHENAMAZOLINE], the pD2 is reported as 4.89. CC(Oc1ccccc1)C1=NCCN1 (centres undefined) showed a pD2 of 5.2. In the case of CC(Oc1cccc(-c2ccccc2)c1)C1=NCCN1 (centres undefined), the pD2 is reported as 4.53. With c1ccc(-c2ccccc2NCC2=NCCN2)cc1 the pD2 was 6.37. Work on c1ccc(OCC2=NCCN2)cc1 yielded a pD2 of 5.26. CC(Oc1ccccc1-c1ccccc1)C1=NCCN1 (centres undefined) [BIPHENYLINE] gave a pD2 of 7.2. For CC(Nc1ccccc1-c1ccccc1)C1=NCCN1 (centres undefined), the pD2 was 6.73. Work on c1ccc(Cc2ccccc2OCC2=NCCN2)cc1 yielded a pD2 of 5.27. Compound C[C@@H](Oc1ccccc1-c1ccccc1)C1=NCCN1 has a pD2 of 6.23.

Molecular target: T1, Adrenergic receptor alpha-2 (Rattus norvegicus)
Assay: pKb value using clonidine as agonist for Alpha-2 adrenergic receptor
Format: functional
Details: not given
Outline: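 Prostatic rat vas deferens held under 0.1 Hz electrical stimulation, with prazosin, propranolol (1 µM) and cocaine (10 µM) present. Compounds lacking agonist activity were tested against clonidine. Dose ratios were taken at clonidine ED50 at one antagonist concentration, tested six times. Dissociation constant by the van Rossum method.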
CC(Oc1ccccc1Cc1ccccc1)C1=NCCN1 (centres undefined) showed a pKb of 6.87. Work on c1ccc(NCC2=NCCN2)cc1 [PHENAMAZOLINE] yielded a pKb of 6.38. Work on CC(Oc1ccccc1)C1=NCCN1 (centres undefined) yielded a pKb of 7.29. Work on c1ccc(OCC2=NCCN2)cc1 yielded a pKb of 6.71. With CC(Oc1ccc(-c2ccccc2)cc1)C1=NCCN1 (centres undefined) the pKb was 5.81. Work on c1ccc(Cc2ccccc2OCC2=NCCN2)cc1 yielded a pKb of 7.14.

Molecular target: T1, Adrenergic receptor alpha-2 (Rattus norvegicus)
Assay: pD2 is -log ED50 required to produce 50% inhibition of the twitch response in rat vas deferens (intrinsic activity in presence of clonidine) for Alpha-2 adrenergic receptor
Format: tissue-based
Details: not given
Outline: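 Prostatic portion (12 mm) of male albino rat (125–150 g) vas deferens, 37 °C, O2/CO2 95%/5%, 1 g loading tension. Physiological salt solution had 0.54 mM MgCl2, prazosin ([…]), propranolol (1 µM) and cocaine (10 µM). Field stimulation was 0.1 Hz, 3 ms, 10–15 V, recorded isometrically.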
c1ccc(-c2ccccc2OCC2=NCCN2)cc1 showed a pD2 of 8.46. With C[C@H](Oc1ccccc1-c1ccccc1)C1=NCCN1 the pD2 was 8.55. c1ccc(-c2ccccc2NCC2=NCCN2)cc1 gave a pD2 of 7.84. CC(Oc1ccccc1-c1ccccc1)C1=NCCN1 (centres undefined) [BIPHENYLINE] showed a pD2 of 8.52. In the case of CC(Nc1ccccc1-c1ccccc1)C1=NCCN1 (centres undefined), the pD2 is reported as 8.36. C[C@@H](Oc1ccccc1-c1ccccc1)C1=NCCN1 showed a pD2 of 7.4.

Molecular target: Imidazoline I2 binding sites (Oryctolagus cuniculus)
Assay: Displacement of [3H]idazoxan from imidazoline receptor I-2 binding sites in rabbit kidney membrane
Details: not given
In the case of CC(Oc1ccccc1Cc1ccccc1)C1=NCCN1 (centres undefined), the “Log Ki” value is reported as -5.12. In the case of c1ccc(NCC2=NCCN2)cc1 [PHENAMAZOLINE], the “Log Ki” value is reported as -7.48. For CC(Oc1ccccc1)C1=NCCN1 (centres undefined), the “Log Ki” value was -5.57. With CC(Oc1cccc(-c2ccccc2)c1)C1=NCCN1 (centres undefined) the “Log Ki” value was -6.57. In the case of c1ccc(-c2ccccc2NCC2=NCCN2)cc1, the “Log Ki” value is reported as -6.09. For CC(Oc1ccc(-c2ccccc2)cc1)C1=NCCN1 (centres undefined), the “Log Ki” value was -6.74. For CC(Nc1ccccc1-c1ccccc1)C1=NCCN1 (centres undefined), the “Log Ki” value was -4.9. In the case of c1ccc(Cc2ccccc2OCC2=NCCN2)cc1, the “Log Ki” value is reported as -6.7.

Molecular target: T3, Adrenergic receptor alpha-2 (Rattus norvegicus, UniProt P22086+P19328+P22909)
T3 sequence (P22086 whole entry): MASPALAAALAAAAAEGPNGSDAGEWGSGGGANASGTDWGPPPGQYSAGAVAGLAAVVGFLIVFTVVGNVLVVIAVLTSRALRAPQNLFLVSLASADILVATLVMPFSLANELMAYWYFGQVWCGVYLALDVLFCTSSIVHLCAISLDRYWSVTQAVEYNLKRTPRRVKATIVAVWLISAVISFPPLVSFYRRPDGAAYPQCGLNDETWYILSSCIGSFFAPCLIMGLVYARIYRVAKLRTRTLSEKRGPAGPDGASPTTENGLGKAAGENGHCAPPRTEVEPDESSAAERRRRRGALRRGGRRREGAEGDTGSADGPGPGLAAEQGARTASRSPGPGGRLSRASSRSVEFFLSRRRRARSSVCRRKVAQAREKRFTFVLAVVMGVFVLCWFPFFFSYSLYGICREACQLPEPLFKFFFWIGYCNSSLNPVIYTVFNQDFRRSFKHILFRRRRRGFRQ
T3 sequence (P19328 whole entry): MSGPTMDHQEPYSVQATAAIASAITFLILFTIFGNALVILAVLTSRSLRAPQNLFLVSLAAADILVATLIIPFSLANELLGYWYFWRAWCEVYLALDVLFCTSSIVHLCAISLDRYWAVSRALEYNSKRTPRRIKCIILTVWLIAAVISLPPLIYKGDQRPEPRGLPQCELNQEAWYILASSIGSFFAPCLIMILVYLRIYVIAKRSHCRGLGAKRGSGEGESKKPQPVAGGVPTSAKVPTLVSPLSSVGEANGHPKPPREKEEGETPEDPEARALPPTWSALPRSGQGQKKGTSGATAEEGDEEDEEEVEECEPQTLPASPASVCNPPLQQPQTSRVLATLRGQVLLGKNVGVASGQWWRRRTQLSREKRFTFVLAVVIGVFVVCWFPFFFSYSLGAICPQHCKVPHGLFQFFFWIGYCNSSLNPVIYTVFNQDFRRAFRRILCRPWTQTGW
T3 sequence (P22909 whole entry): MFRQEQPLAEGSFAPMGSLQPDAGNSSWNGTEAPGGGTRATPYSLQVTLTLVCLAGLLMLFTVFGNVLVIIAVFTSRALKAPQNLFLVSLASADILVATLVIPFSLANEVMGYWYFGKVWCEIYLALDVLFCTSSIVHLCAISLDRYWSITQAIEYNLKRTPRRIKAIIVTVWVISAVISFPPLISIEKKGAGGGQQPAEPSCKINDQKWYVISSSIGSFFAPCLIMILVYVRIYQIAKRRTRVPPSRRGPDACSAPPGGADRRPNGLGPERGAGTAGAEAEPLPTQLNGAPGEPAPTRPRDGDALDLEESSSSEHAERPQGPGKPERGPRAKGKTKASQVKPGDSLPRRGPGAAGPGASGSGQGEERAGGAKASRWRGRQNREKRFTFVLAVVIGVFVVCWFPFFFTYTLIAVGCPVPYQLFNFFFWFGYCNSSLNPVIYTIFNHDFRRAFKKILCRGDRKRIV
Assay: Displacement of [3H]clonidine from Alpha-2 adrenergic receptor of rat cortex membrane
Details: not given
Outline: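 Rat cerebral cortex membranes (200 µg protein) in 50 mM Tris-HCl pH 7.4, 5 nM [3H]clonidine, 10–12 competitor concentrations, 45 min at 25 °C; GF/B filtration, scintillation counting. Nonspecific binding with 10 µM phentolamine. Triplicate points; IC50 by nonlinear regression, Ki by Cheng–Prusoff, curves repeated at least three times, pKi ± SEM.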
For c1ccc(-c2ccccc2OCC2=NCCN2)cc1, the “Log Ki” value was -7.1. With CC(Oc1ccccc1Cc1ccccc1)C1=NCCN1 (centres undefined) the “Log Ki” value was -6.8. In the case of C[C@H](Oc1ccccc1-c1ccccc1)C1=NCCN1, the “Log Ki” value is reported as -7.5. For c1ccc(NCC2=NCCN2)cc1 [PHENAMAZOLINE], the “Log Ki” value was -7.14. In the case of CC(Oc1ccccc1)C1=NCCN1 (centres undefined), the “Log Ki” value is reported as -7.01. In the case of CC(Oc1cccc(-c2ccccc2)c1)C1=NCCN1 (centres undefined), the “Log Ki” value is reported as -6.92. With c1ccc(-c2ccccc2NCC2=NCCN2)cc1 the “Log Ki” value was -6.45. In the case of c1ccc(OCC2=NCCN2)cc1, the “Log Ki” value is reported as -7.28. For CC(Oc1ccccc1-c1ccccc1)C1=NCCN1 (centres undefined) [BIPHENYLINE], the “Log Ki” value was -7.91. With CC(Oc1ccc(-c2ccccc2)cc1)C1=NCCN1 (centres undefined) the “Log Ki” value was -7.5. With CC(Nc1ccccc1-c1ccccc1)C1=NCCN1 (centres undefined) the “Log Ki” value was -7. For c1ccc(Cc2ccccc2OCC2=NCCN2)cc1, the “Log Ki” value was -6.52. For C[C@@H](Oc1ccccc1-c1ccccc1)C1=NCCN1, the “Log Ki” value was -7.

Reference: ChEMBL document CHEMBL1135400, “Alpha2-adrenoreceptors profile modulation and high antinociceptive activity of (S)-(-)-2-[1-(biphenyl-2-yloxy)ethyl]-4,5-dihydro-1H-imidazole” (J Med Chem, 2002)
